{"source": "ChEMBL document CHEMBL4411315", "about": "“Discovery of Novel Dual Histone Deacetylase and Mammalian Target of Rapamycin Target Inhibitors as a Promising Strategy for Cancer Therapy” (J Med Chem, 2019)", "key": {"[1]": {"biological_target": "T1, Serine/threonine-protein kinase mTOR (Homo sapiens, UniProt P42345)", "assay": "Inhibition of mTOR in human MV4-11 cells assessed as decrease in 4EBP1 phosphorylation at ser 65 residues at 0.01 to 10 uM after 24 hrs by Western blot analysis", "format": "cell-based", "summary_of_the_method": "(§1)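 Treatment of MV4-11 cells lasted 24 h at 0.01, 0.1, 1 and 10 μM. Lysis in RIPA buffer and BCA quantitation, then 30 μg protein by SDS-PAGE, PVDF transfer, 5% milk block, primary antibody overnight at 4 °C, HRP secondary 1 h and ECL detection. p-p70S6K (T389), p-4EBP1 (S65), p-Akt (S473) and p-ERK were probed.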"}, "Histone deacetylase 9": {"biological_target": "Histone deacetylase 9 (Homo sapiens, UniProt Q9UKV0)", "sequence (Q9UKV0 whole entry)": "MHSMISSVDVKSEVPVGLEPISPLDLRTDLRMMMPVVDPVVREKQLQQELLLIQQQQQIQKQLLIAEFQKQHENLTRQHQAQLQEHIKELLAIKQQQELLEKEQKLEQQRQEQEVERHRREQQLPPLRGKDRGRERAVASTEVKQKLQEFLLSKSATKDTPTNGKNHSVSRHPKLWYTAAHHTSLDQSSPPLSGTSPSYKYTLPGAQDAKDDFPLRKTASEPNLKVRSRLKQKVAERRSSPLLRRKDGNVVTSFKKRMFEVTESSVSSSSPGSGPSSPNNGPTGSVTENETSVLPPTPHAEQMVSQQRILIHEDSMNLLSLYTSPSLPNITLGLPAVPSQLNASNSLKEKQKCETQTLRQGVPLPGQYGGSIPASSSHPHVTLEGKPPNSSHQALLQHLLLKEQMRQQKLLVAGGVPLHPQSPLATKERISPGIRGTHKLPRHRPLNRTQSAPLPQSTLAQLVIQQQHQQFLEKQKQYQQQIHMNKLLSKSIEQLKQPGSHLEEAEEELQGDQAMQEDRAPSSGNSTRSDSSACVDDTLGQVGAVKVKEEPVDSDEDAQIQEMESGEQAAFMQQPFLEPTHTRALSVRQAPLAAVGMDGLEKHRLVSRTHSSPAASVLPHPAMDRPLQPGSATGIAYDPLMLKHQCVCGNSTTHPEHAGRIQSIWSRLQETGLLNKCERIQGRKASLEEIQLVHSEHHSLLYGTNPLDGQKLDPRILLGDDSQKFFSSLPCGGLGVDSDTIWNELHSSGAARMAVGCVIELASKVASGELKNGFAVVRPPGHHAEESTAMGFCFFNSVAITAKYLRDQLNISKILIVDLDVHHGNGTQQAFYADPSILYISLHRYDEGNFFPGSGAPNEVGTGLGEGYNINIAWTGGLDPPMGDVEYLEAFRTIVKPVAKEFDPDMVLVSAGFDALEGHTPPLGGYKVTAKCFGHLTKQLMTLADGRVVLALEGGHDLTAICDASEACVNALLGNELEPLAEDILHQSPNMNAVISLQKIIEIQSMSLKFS", "assay": "Inhibition of recombinant full length C-terminal His-tagged human HDAC9 expressed in baculovirus expression system using Ac-peptide-AMC as substrate preincubated for 15 mins followed by substrate addition and measured after 1 hr by fluorescence assay"}, "MV4-11 [2]": {"tested_on": "MV4-11", "assay": "Cell cycle arrest in human MV4-11 cells assessed as accumulation at G2/M phase at 10 nM after 24 hrs by propidium iodide/RNase staining-based FACS analysis (reference value: 18.79%)", "format": "functional"}, "MV4-11 [3]": {"tested_on": "MV4-11", "assay": "Induction of apoptosis in human MV4-11 cells assessed as late apoptotic cells at 40 nM after 48 hrs by Annexin V-FITC/propidium iodide staining-based flow cytometric analysis (reference value: 5.03%)", "format": "functional"}, "MM1.S [4]": {"tested_on": "MM1.S", "assay": "Induction of apoptosis in human MM1S cells assessed as viable cells at 20 nM after 48 hrs by Annexin V-FITC/propidium iodide staining-based flow cytometric analysis (reference value: 98.9%)", "format": "functional", "settings": "read-out: Activity"}, "Histone deacetylase 4": {"biological_target": "Histone deacetylase 4 (Homo sapiens, UniProt P56524)", "sequence (P56524 whole entry)": "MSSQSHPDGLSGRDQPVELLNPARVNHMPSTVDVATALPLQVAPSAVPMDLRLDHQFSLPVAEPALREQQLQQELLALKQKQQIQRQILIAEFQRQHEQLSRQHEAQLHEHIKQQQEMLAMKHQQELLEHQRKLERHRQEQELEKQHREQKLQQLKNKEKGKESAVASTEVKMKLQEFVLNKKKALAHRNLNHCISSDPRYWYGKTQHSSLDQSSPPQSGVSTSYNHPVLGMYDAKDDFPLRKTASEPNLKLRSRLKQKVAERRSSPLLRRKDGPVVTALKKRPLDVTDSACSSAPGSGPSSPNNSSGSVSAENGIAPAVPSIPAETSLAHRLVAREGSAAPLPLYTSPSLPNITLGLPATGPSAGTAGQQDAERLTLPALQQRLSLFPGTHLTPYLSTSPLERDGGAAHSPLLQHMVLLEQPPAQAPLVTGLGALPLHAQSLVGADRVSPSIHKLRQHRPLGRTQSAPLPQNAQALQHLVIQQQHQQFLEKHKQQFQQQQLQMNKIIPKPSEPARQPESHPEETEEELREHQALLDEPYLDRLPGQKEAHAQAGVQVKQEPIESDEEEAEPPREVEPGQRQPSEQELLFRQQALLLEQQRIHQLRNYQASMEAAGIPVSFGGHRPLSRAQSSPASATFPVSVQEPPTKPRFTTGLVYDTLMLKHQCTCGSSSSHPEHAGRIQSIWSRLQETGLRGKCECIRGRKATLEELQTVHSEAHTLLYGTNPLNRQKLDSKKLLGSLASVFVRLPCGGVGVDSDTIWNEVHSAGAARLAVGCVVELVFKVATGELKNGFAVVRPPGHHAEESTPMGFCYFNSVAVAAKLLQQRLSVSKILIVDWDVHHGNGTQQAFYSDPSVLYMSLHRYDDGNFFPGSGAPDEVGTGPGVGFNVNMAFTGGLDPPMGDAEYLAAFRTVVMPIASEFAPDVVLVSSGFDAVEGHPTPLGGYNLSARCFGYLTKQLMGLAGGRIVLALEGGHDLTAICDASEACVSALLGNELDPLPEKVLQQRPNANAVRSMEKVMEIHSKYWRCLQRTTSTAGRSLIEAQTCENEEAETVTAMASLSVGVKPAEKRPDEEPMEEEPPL", "assay": "Inhibition of recombinant full length human HDAC4 expressed in baculovirus infected sf9 cells using Ac-peptide-AMC as substrate preincubated for 15 mins followed by substrate addition and measured after 1 hr by fluorescence assay"}, "MV4-11 [5]": {"tested_on": "MV4-11", "assay": "Induction of apoptosis in human MV4-11 cells assessed as early apoptotic cells at 20 nM after 48 hrs by Annexin V-FITC/propidium iodide staining-based flow cytometric analysis (reference value: 10.7%)", "format": "functional"}, "MM1.S [6]": {"tested_on": "MM1.S", "assay": "Induction of apoptosis in human MM1S cells assessed as early apoptotic cells at 20 nM after 48 hrs by Annexin V-FITC/propidium iodide staining-based flow cytometric analysis (reference value: 0.38%)", "format": "functional"}, "MV4-11 [7]": {"tested_on": "MV4-11", "assay": "Cell cycle arrest in human MV4-11 cells assessed as accumulation at G0/G1 phase at 2.5 nM after 24 hrs by propidium iodide/RNase staining-based FACS analysis (reference value: 44.79%)", "format": "functional"}, "Raji": {"tested_on": "Raji", "assay": "Antiproliferative activity against human Raji cells after 72 hrs by MTT assay", "format": "functional, cell-based", "summary_of_the_method": "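Log-phase cells were plated at 10000-15000 per well and exposed to serial concentrations after 24 h for 72 h. Read-out was MTT for 1-3 h, then 20% SDS overnight and absorbance at 570 nm. IC50 was calculated from growth versus untreated control, as mean ± SEM of at least three independent experiments.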"}, "Histone deacetylase 2": {"biological_target": "Histone deacetylase 2 (Homo sapiens, UniProt Q92769)", "sequence (Q92769 whole entry)": "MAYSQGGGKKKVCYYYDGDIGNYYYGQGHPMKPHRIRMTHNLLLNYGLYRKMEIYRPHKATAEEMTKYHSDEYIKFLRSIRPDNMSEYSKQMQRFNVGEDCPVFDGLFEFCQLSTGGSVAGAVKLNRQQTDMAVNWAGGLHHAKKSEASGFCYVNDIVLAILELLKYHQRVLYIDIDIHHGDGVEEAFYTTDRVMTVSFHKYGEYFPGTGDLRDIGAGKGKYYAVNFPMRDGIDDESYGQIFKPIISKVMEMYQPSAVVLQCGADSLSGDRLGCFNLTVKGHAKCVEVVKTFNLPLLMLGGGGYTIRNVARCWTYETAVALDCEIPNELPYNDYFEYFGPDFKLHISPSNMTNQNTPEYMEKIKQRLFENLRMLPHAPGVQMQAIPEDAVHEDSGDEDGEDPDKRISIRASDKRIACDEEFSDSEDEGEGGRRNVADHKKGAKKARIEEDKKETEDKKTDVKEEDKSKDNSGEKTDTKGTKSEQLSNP", "assay": "Inhibition of recombinant full length human HDAC2 expressed in baculovirus expression system using Ac-peptide-AMC as substrate preincubated for 15 mins followed by substrate addition and measured after 1 hr by fluorescence assay"}, "[8]": {"biological_target": "Protein deacetylase HDAC6 (Homo sapiens, UniProt Q9UBN7)", "sequence (Q9UBN7 whole entry)": "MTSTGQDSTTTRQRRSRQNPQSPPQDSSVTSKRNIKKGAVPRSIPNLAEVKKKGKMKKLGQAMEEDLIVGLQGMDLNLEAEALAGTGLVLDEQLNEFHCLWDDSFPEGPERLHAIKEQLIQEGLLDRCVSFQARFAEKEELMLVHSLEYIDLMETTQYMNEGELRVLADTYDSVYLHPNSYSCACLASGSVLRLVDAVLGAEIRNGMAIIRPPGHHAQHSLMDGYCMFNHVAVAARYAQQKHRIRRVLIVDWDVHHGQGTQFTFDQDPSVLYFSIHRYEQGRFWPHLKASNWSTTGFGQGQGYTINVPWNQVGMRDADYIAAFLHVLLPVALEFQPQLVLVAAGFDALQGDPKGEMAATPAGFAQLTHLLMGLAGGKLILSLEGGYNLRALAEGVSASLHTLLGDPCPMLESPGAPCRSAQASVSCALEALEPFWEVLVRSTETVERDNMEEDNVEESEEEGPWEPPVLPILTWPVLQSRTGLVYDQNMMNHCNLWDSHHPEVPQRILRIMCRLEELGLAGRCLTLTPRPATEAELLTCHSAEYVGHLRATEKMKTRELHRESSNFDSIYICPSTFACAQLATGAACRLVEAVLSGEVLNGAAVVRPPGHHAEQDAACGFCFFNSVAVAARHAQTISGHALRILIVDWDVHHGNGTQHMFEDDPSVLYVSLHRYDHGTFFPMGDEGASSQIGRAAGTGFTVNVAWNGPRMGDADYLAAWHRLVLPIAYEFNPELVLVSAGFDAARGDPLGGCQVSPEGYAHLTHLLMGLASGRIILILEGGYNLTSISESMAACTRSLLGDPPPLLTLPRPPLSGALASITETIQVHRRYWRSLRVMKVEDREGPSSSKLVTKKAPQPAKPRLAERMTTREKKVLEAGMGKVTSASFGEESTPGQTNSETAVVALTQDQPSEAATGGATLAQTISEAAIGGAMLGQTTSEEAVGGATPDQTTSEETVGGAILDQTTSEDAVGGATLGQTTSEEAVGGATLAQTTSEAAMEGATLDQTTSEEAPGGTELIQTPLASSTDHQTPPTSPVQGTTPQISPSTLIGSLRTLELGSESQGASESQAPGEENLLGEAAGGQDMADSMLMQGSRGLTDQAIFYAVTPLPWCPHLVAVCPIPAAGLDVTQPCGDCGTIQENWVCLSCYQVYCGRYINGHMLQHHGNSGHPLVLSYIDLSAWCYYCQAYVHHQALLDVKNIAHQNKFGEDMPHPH", "assay": "Inhibition of recombinant full length HDAC6 (unknown origin) using Ac-peptide-AMC as substrate preincubated for 15 mins followed by substrate addition and measured after 1 hr by fluorescence assay"}, "MV4-11 [9]": {"tested_on": "MV4-11", "assay": "Induction of apoptosis in human MV4-11 cells assessed as viable cells at 320 nM after 48 hrs by Annexin V-FITC/propidium iodide staining-based flow cytometric analysis (reference value: 84.1%)", "format": "functional", "settings": "MV4-11, 48 h, read-out: Activity"}, "MV4-11 [10]": {"tested_on": "MV4-11", "assay": "Cell cycle arrest in human MV4-11 cells assessed as accumulation at S phase at 1.25 nM after 24 hrs by propidium iodide/RNase staining-based FACS analysis (reference value: 36.42%)", "format": "functional"}, "MV4-11 [11]": {"tested_on": "MV4-11", "assay": "Induction of apoptosis in human MV4-11 cells assessed as early apoptotic cells at 10 nM after 48 hrs by Annexin V-FITC/propidium iodide staining-based flow cytometric analysis (reference value: 10.7%)", "format": "functional"}, "MM1.S [12]": {"tested_on": "MM1.S", "assay": "Antitumor activity against human MM1S cells xenografted in NOD/SCID mouse assessed as tumor growth inhibition at 10 mg/kg, iv administered every 2 days for 5 days and measured every 2 days post last dose by caliper method relative to control", "format": "functional", "settings": "read-out: TGI", "summary_of_the_method": "(§2)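 MM1S xenografts were made with 10^7 cells in 100 μL serum-free RPMI 1640, injected s.c. into the right flank of female NOD/SCID mice aged 5-6 weeks. Mice were randomized at 100-200 mm3, 6 per group. Dosing was i.v. every 2 days in saline with 2.5% DMSO and 10% cyclodextrin at pH 9. Tumours were measured by caliper every 2 days (volume = length × width² × 0.5) and weighed at the end.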"}, "MM1.S [13]": {"tested_on": "MM1.S", "assay": "Induction of apoptosis in human MM1S cells assessed as early apoptotic cells at 40 nM after 48 hrs by Annexin V-FITC/propidium iodide staining-based flow cytometric analysis (reference value: 0.38%)", "format": "functional"}, "OCI-AML2": {"tested_on": "OCI-AML2", "assay": "Antiproliferative activity against human OCI-AML2 cells after 72 hrs by MTT assay", "format": "functional, cell-based", "settings": "OCI-AML2, 72 h"}, "MV4-11 [14]": {"tested_on": "MV4-11", "assay": "Induction of apoptosis in human MV4-11 cells assessed as late apoptotic cells at 160 nM after 48 hrs by Annexin V-FITC/propidium iodide staining-based flow cytometric analysis (reference value: 5.03%)", "format": "functional"}, "Histone deacetylase 3": {"biological_target": "Histone deacetylase 3 (Homo sapiens, UniProt O15379)", "sequence (O15379 whole entry)": "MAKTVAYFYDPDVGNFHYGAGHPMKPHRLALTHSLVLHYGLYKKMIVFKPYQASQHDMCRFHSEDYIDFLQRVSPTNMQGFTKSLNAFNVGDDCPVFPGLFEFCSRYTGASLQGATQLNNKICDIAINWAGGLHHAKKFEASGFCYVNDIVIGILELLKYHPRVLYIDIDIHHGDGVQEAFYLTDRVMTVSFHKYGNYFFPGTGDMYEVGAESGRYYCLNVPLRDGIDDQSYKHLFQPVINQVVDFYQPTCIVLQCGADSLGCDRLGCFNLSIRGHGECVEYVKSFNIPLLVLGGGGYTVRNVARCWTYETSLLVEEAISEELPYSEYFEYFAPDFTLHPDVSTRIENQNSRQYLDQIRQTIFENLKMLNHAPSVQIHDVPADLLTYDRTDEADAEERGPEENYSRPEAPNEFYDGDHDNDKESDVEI", "assay": "Inhibition of recombinant full length HDAC3 (unknown origin) using Ac-peptide-AMC as substrate preincubated for 15 mins followed by substrate addition and measured after 1 hr by fluorescence assay"}, "MV4-11 [15]": {"tested_on": "MV4-11", "assay": "Induction of apoptosis in human MV4-11 cells assessed as early apoptotic cells at 160 nM after 48 hrs by Annexin V-FITC/propidium iodide staining-based flow cytometric analysis (reference value: 10.7%)", "format": "functional"}, "[16]": {"biological_target": "T1, Serine/threonine-protein kinase mTOR", "assay": "Inhibition of mTOR in human MV4-11 cells assessed as decrease in Akt phosphorylation at S473 residues at 0.01 to 10 uM after 24 hrs by Western blot analysis", "format": "cell-based", "summary_of_the_method": "as §1"}, "MM1.S [17]": {"tested_on": "MM1.S", "assay": "Antitumor activity against human MM1S cells xenografted in NOD/SCID mouse assessed as tumor growth inhibition at 20 mg/kg, iv administered every 2 days for 5 days and measured every 2 days post last dose by caliper method relative to control", "format": "functional", "settings": "read-out: TGI", "summary_of_the_method": "as §2"}, "MM1.S [18]": {"tested_on": "MM1.S", "assay": "Induction of apoptosis in human MM1S cells assessed as viable cells at 10 nM after 48 hrs by Annexin V-FITC/propidium iodide staining-based flow cytometric analysis (reference value: 98.9%)", "format": "functional", "settings": "read-out: Activity"}, "MM1.S [19]": {"tested_on": "MM1.S", "assay": "Induction of apoptosis in human MM1S cells assessed as late apoptotic cells at 40 nM after 48 hrs by Annexin V-FITC/propidium iodide staining-based flow cytometric analysis (reference value: 0.42%)", "format": "functional"}, "MM1.S [20]": {"tested_on": "MM1.S", "assay": "Cell cycle arrest in human MM1S cells assessed as accumulation at G0/G1 phase at 2.5 nM after 24 hrs by propidium iodide/RNase staining-based FACS analysis (reference value: 49.22%)", "format": "functional"}}, "note": "The source made the active and inactive calls. The rule behind the calls is not given here."}
{"compound": "C[C@@H]1CN(C(=O)Nc2ccc(-c3nc(N4CCOCC4)c4cnn(CCCCCCC(=O)NO)c4n3)cc2)CCO1", "values": [{"measurement": "inhibition", "setting": "[1]", "value": "Active"}, {"measurement": "IC50", "setting": "Histone deacetylase 9", "value": "> 1000", "unit": "nM"}, {"measurement": "Activity", "setting": "MV4-11 [2]", "value": 11.11, "unit": "%"}, {"measurement": "Activity", "setting": "MV4-11 [3]", "value": 57.6, "unit": "%"}, {"measurement": "viability at 0.02 µM", "setting": "MM1.S [4]", "value": 92.6, "unit": "%"}, {"measurement": "IC50", "setting": "Histone deacetylase 4", "value": "> 1000", "unit": "nM"}, {"measurement": "Activity", "setting": "MV4-11 [5]", "value": 38.2, "unit": "%"}, {"measurement": "Activity", "setting": "MM1.S [6]", "value": 1.61, "unit": "%"}, {"measurement": "Activity", "setting": "MV4-11 [7]", "value": 48.03, "unit": "%"}, {"measurement": "IC50", "setting": "Raji", "value": 1.9, "unit": "nM"}, {"measurement": "IC50", "setting": "Histone deacetylase 2", "value": 0.61, "unit": "nM"}, {"measurement": "IC50", "setting": "[8]", "value": 1.8, "unit": "nM"}, {"measurement": "viability at 0.32 µM", "setting": "MV4-11 [9]", "value": 2.57, "unit": "%"}, {"measurement": "Activity", "setting": "MV4-11 [10]", "value": 34.16, "unit": "%"}, {"measurement": "Activity", "setting": "MV4-11 [11]", "value": 14.8, "unit": "%"}, {"measurement": "inhibition in vivo at 10 mg/kg", "setting": "MM1.S [12]", "value": 48.1, "unit": "%"}, {"measurement": "Activity", "setting": "MM1.S [13]", "value": 4.81, "unit": "%"}, {"measurement": "IC50", "setting": "OCI-AML2", "value": 9.01, "unit": "nM"}, {"measurement": "Activity", "setting": "MV4-11 [14]", "value": 61.9, "unit": "%"}, {"measurement": "IC50", "setting": "Histone deacetylase 3", "value": 1.47, "unit": "nM"}, {"measurement": "Activity", "setting": "MV4-11 [15]", "value": 34.7, "unit": "%"}, {"measurement": "inhibition", "setting": "[16]", "value": "Active"}, {"measurement": "inhibition in vivo at 20 mg/kg", "setting": "MM1.S [17]", "value": 72.5, "unit": "%"}, {"measurement": "viability at 0.01 µM", "setting": "MM1.S [18]", "value": 95.1, "unit": "%"}, {"measurement": "Activity", "setting": "MM1.S [19]", "value": 23, "unit": "%"}, {"measurement": "Activity", "setting": "MM1.S [20]", "value": 52.62, "unit": "%"}]}
